Calls of active or inactive are those of the source. The calls are words filed in the database; no cut-off is given here.
Key:
[1] = biological target: T1, Tyrosine-protein phosphatase non-receptor type 1 (Rattus norvegicus) (UniProt P20417); assay: Inhibition of PTP1B in rat L6 cells assessed as increase in insulin-stimulated IRS1 tyrosine phosphorylation pre-incubated for 16 hrs before insulin stimulation for 10 mins by Western blot method; format: cell-based
T1 sequence (whole entry): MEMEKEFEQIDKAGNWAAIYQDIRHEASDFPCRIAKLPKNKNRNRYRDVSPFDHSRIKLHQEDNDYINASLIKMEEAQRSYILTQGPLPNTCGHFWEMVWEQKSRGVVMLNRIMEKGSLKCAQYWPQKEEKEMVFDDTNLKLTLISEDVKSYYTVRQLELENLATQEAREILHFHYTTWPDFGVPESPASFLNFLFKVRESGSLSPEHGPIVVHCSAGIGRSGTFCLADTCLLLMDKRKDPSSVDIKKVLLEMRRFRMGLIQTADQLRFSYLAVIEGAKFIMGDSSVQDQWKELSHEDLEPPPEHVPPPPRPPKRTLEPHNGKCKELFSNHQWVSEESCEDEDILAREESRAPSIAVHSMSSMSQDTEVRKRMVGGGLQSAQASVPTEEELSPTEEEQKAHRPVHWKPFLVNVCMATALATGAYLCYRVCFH
Summary of the method: (§1)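 L6 myotubes treated for 16 h with the compound at the indicated concentrations, then stimulated with insulin (100 nM) for 10 min. Cells lysed and analysed by western blot. Densitometry of p-IRS-1, p-AKT and p-GSK, each relative to its total form. Compared with control and with insulin-treated control.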

[2] = tested on: Mus musculus; assay: Antihyperglycemic activity in db/db mouse assessed as reduction in blood glucose level at 30 mg/kg, po qd and measured on day 7 by oral glucose tolerance test; format: functional, organism-based
Summary of the method: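 Type 2 diabetic db/db mice dosed orally once a day for 15 days at 3, 10 or 30 mg/kg, with pioglitazone at 10 mg/kg as standard. Blood glucose measured daily and profile compared with vehicle-treated animals. Mean % change in 5 animals per group.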

[3] = biological target: T1, Tyrosine-protein phosphatase non-receptor type 1 (Rattus norvegicus); assay: Inhibition of PTP1B in rat L6 cells assessed as increase in insulin-stimulated Akt Ser473 phosphorylation at 10 to 25 uM pre-incubated for 16 hrs before insulin stimulation for 10 mins by Western blot method; format: cell-based; summary of the method: as §1
[4] = tested on: Mus musculus; assay: Toxicity in db/db mouse assessed as effect on body weight level at 3 to 30 mg/kg, po qd for 15 days by oral glucose tolerance test; format: organism-based; conditions: in vivo, 360 h
[5] = tested on: Mus musculus; assay: Antihyperglycemic activity in db/db mouse assessed as increase in HDL-C level at 10 mg/kg, po qd for 15 days; format: functional
Summary of the method: (§2)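 db/db mice given 3, 10 or 30 mg/kg orally once a day for 15 consecutive days, alongside vehicle controls. Serum triglyceride, total cholesterol, HDL-C and insulin measured, along with fasting blood glucose. Expressed as mean % change in 5 animals per group versus control.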

[6] = tested on: Mus musculus; assay: Antihyperglycemic activity in db/db mouse assessed as reduction in cholesterol level at 3 mg/kg, po qd for 15 days; format: functional; design: scale not given: the % may be the effect or the level left; summary of the method: as §2
[7] = tested on: Mus musculus; assay: Antihyperglycemic activity in db/db mouse assessed as improvement on glucose tolerance by measuring blood glucose AUC level at 30 mg/kg, po qd for 15 days by oral glucose tolerance test; format: functional
Summary of the method: (§3)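 db/db mice dosed orally once daily for 15 consecutive days at 3, 10 or 30 mg/kg, with vehicle controls and pioglitazone at 10 mg/kg. Oral glucose tolerance tests on day 10 and day 15. Overall improvement in glucose tolerance calculated against vehicle control. Mean % change in 5 animals per group.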

[8] = tested on: Mus musculus; assay: Antihyperglycemic activity in db/db mouse assessed as reduction in triglyceride level at 10 mg/kg, po qd for 15 days; format: functional; design: scale not given: the % may be the effect or the level left; summary of the method: as §2
[9] = tested on: L6; assay: Stimulation of [3H]2-deoxyglucose uptake in rat L6 cells at 10 uM incubated for 16 hrs by scintillation counting method; format: functional, cell-based
Summary of the method: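 L6 myotubes incubated with the compound […]; insulin at 100 nM for 20 min served as the positive control. Uptake of ³H-2-deoxyglucose measured and expressed as fold stimulation relative to the control condition.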

[10] = tested on: Mus musculus; assay: Antihyperglycemic activity in db/db mouse assessed as reduction in triglyceride level at 30 mg/kg, po qd for 15 days; format: functional; design: scale not given: the % may be the effect or the level left; summary of the method: as §2
[11] = tested on: L6; assay: Cytotoxicity in rat L6 cells assessed as reduction in cell viability at 1 to 50 uM by MTT assay; format: cell-based; conditions: l6, 50 µM
[12] = tested on: Mus musculus; assay: Antihyperglycemic activity in db/db mouse assessed as reduction in insulin level at 10 mg/kg, po qd for 15 days; format: functional; design: scale not given: the % may be the effect or the level left; summary of the method: as §2
[13] = tested on: Mus musculus; assay: Antihyperglycemic activity in db/db mouse assessed as improvement on glucose tolerance by measuring blood glucose AUC level at 10 mg/kg, po qd for 15 days by oral glucose tolerance test; format: functional; summary of the method: as §3
[14] = tested on: Mus musculus; assay: Antihyperglycemic activity in db/db mouse assessed as increase in HDL-C level at 3 mg/kg, po qd for 15 days; format: functional; summary of the method: as §2
[15] = tested on: Mus musculus; assay: Toxicity in db/db mouse assessed as effect on food intake level at 3 to 30 mg/kg, po qd for 15 days by oral glucose tolerance test; format: organism-based; conditions: in vivo, 360 h
[16] = tested on: Rattus norvegicus; assay: Antihyperglycemic activity in albino Wistar rat assessed as inhibition of postprandial hyperglycemia at 100 mg/kg, po dosed 30 mins before sucrose load and measured 30 to 120 mins post sucrose injection by glucometry; format: functional
Summary of the method: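 Normal albino rats given an oral sucrose load, with a single oral dose of 100 mg/kg b.wt. Blood glucose profile followed after the load, and glucose AUC taken over 0–2 h. Percent inhibition of the postprandial rise in blood glucose calculated against control. Mean % change in 5 animals per group.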

[17] = tested on: Mus musculus; assay: Antihyperglycemic activity in db/db mouse assessed as reduction in fasting blood glucose level at 10 mg/kg, po qd for 15 days; format: functional; design: scale not given: the % may be the effect or the level left; summary of the method: as §2
[18] = tested on: Mus musculus; assay: Antihyperglycemic activity in db/db mouse assessed as reduction in insulin level at 30 mg/kg, po qd for 15 days; format: functional; design: scale not given: the % may be the effect or the level left; summary of the method: as §2
[19] = tested on: Mus musculus; assay: Antihyperglycemic activity in db/db mouse assessed as reduction in serum insulin level at 3 to 30 mg/kg, po qd for 15 days; format: functional, organism-based; summary of the method: as §2
[20] = tested on: Mus musculus; assay: Antihyperglycemic activity in db/db mouse assessed as increase in HDL-C level at 30 mg/kg, po qd for 15 days; format: functional; summary of the method: as §2
[21] = tested on: Mus musculus; assay: Antihyperglycemic activity in db/db mouse assessed as improvement on glucose tolerance by measuring blood glucose AUC level at 3 mg/kg, po qd for 10 days by oral glucose tolerance test; format: functional; summary of the method: as §3
[22] = tested on: HepG2; assay: Stimulation of [3H]2-deoxyglucose uptake in human HepG2 cells at 10 uM incubated for 16 hrs by scintillation counting method; format: functional, cell-based

Question: `COC(=O)c1c(SC)cc(-c2ccc(C)cc2)c2c1-c1cn(-c3ccccc3)nc1CC2` was tested. Which inhibition [1] did it give?
Answer: The inhibition was “Dose-dependent effect”.

Question: What about the Activity [2] of the same molecule?
Answer: The Activity was “Active”.

Question: What about the inhibition [3] of the same molecule?
Answer: The inhibition was “Active”.

Question: What about the Activity [4] of the same molecule?
Answer: Its Activity is “Non-Toxic”.

Question: What about the Activity [5] of the same molecule?
Answer: Its Activity is 10.9%.

Question: What about the Activity [6] of the same molecule?
Answer: Its Activity is 11.5%.

Question: And the Activity [7]?
Answer: The Activity was 31.6%.

Question: What about the Activity [8] of the same molecule?
Answer: The Activity was 13.2%.

Question: What about the Activity [9] of the same molecule?
Answer: The Activity was “Active”.

Question: And the Activity [10]?
Answer: Its Activity is 18.2%.

Question: What about the Activity [11] of the same molecule?
Answer: The Activity was “Non-Toxic”.

Question: What about the Activity [12] of the same molecule?
Answer: The Activity was 17.7%.

Question: What about the Activity [13] of the same molecule?
Answer: Its Activity is 20.1%.

Question: And the Activity [14]?
Answer: Its Activity is 6.27%.

Question: What about the Activity [15] of the same molecule?
Answer: Its Activity is “Non-Toxic”.

Question: What about the inhibition in vivo at 100 mg/kg [16] of the same molecule?
Answer: The inhibition in vivo at 100 mg/kg was 35.8%.

Question: And the Activity [17]?
Answer: Its Activity is 14.1%.

Question: And the Activity [18]?
Answer: The Activity was 30.5%.

Question: What about the Activity [19] of the same molecule?
Answer: Its Activity is “Dose-dependent effect”.

Question: And the Activity [20]?
Answer: Its Activity is 20.5%.

Question: What about the Activity [21] of the same molecule?
Answer: The Activity was 7.84%.

Question: What about the Activity [22] of the same molecule?
Answer: The Activity was “Active”.

Reference: ChEMBL document CHEMBL4138048, “Synthesis of substituted 2H-benzo[e]indazole-9-carboxylate as a potent antihyperglycemic agent that may act through IRS-1, Akt and GSK-3β pathways” (Medchemcomm, 2017)
